Series [1] in a line: Binding affinity to full length yeast His-tagged Hsp90 (1 to 709) overexpressed in Escherichia coli BL21 Star (DE3) by tryptophan fluorescence assay. More on the design: species or system Saccharomyces cerevisiae.
The next series addresses Endoplasmin (Canis lupus familiaris, UniProt P41148). Kind of series: Binding affinity to canine full-length His-tagged GRP94 (28 to 754 residues lacking 287 to 327 residues) expressed in Escherichia coli by tryptophan fluorescence assay.
Series [2] deals with Heat shock protein HSP90 (Homo sapiens) (UniProt P07900+P08238). Put plainly: Inhibition of HSP90 in human SKBR3 cells assessed as induction of HSP70 activity at 1 to 25 uM after 24 hrs by Western blot analysis. Format: cell-based. As to conditions: SK-BR-3. In outline:
(§1)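 SKBr3 cells were treated 24 h with DMSO vehicle or compound, then lysed in RIPA with protease inhibitors. Lysate (5−50 μg) was run on SDS−PAGE and immunoblotted for HER2 or Hsp70, with β-actin as loading control. Detection was by HRP secondary and ECL, with densitometry. Blots are representative of triplicate experiments.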

Series [3] deals with Endoplasmin (Mus musculus) (UniProt P08113). Kind of series: Inhibition of Grp94 in mouse RAW264.7 cells assessed as inhibition of CpG-induced TNFalpha production after 18 hrs by ELISA. Format: cell-based.
The nature of series [4]: Oral bioavailability in B6D2F1 mouse at 10 mg/kg by LC-MS/MS analysis. Format: ADME, organism-based. The note with it: in vivo. In outline: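 Male B6D2F1 mice (n = 2 per time point, 20 total) got a single 10 mg/kg iv or oral dose in 30% captisol, 5 mM citrate pH 4.2. Plasma levels at sacrifice times were measured by LC−MS/MS, converted to molar assuming 1 g = 1 mL, and plotted versus time. Oral F was derived.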

The subject of a further series is Nucleic Acid. Put plainly: Ratio of drug level in tumor to heart in nu/nu athymic mouse xenografted with human MDA-MB-468 cells at 75 mg/kg, ip measured at 24 hrs by LC-MS/MS analysis. The class given is ADME, organism-based. The note with it: in vivo. Details: dose 75 mg/kg, route intraperitoneal. The essentials:
(§2)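 Mice bearing subcutaneous MDA-MB-468 breast tumors (1 × 10^7 cells in right flank) got a single 75 mg/kg ip dose, n = 4 per time point. They were sacrificed at 2 and 24 h. Drug in tumor, tissues and plasma was quantified by LC−MS/MS, and tumor-to-tissue or tumor-to-plasma ratios were computed. Mean ± error.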

The species entered for series [5] is Homo sapiens. Put plainly: Selectivity ratio of IC50 for recombinant Hsp90beta (unknown origin) to IC50 for recombinant Grp94 (unknown origin).
For series [6], the species on record is Homo sapiens. Put plainly: Selectivity ratio of IC50 for recombinant Trap1 (unknown origin) to IC50 for recombinant Grp94 (unknown origin).
Series [7] concerns the target Endoplasmin (Mus musculus) (UniProt P08113). Put plainly: Inhibition of Grp94 in mouse differentiated C2C12 cells assessed as inhibition of IGF-2 secretion after 24 hrs by ELISA. Format: cell-based. In outline: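 C2C12 mouse myoblasts were shifted to differentiation medium (DMEM, 2% horse serum) and treated 24 h with compounds. Medium was captured overnight at 4 °C on anti-IGF-II ELISA plates and detected with biotinylated antibody, HRP-streptavidin and TMB. A450 was read, and IGF-II was quantified against a recombinant IGF-II standard curve.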

Series [8] has as its target Endoplasmin (Homo sapiens) (UniProt P14625). Kind of series: Inhibition of Grp94 in human SKBR3 cells overexpressing HER2 assessed as degradation of HER2 at 1 to 25 uM after 24 hrs by Western blot analysis. The class given is cell-based. As to conditions: SK-BR-3. In outline:
as §1

Series [9] has the same target. Put plainly: Inhibition of Grp94 in HEK293T cells assessed as downregulation of TLR9 protein expression in post ER compartment after 24 hrs by confocal microscopic analysis. As to conditions: HEK-293T. Format: cell-based. In outline:
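HEK293T cells were transfected with HA-tagged human TLR9 and split onto chamber slides 24 h later. They were then treated 24 h at varying concentrations. Cells were fixed in 4% paraformaldehyde, permeabilized with Triton X-100 and blocked in 3% BSA. They were stained with anti-HA then Cy3 secondary, with DAPI. Imaging was by confocal microscopy, and fluorescence intensity was normalized to cell number.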

Series [10] can be described thus: Plasma concentration in nu/nu athymic mouse xenografted with human MDA-MB-468 cells at 75 mg/kg, ip measured at 2 hrs by LC-MS/MS analysis. Format: ADME, organism-based. More on the design: dose 75 mg/kg, route intraperitoneal. In outline:
as §2

The test system of the next series is RAW264.7. Put plainly: Inhibition of HSP90 in mouse RAW264.7 cells assessed as inhibition of LPS-induced TNFalpha production at 2 to 16 uM after 18 hrs by ELISA. The class given is cell-based.
A short description of series [11]: Drug uptake in tumor of nu/nu athymic mouse xenografted with human MDA-MB-468 cells at 75 mg/kg, ip measured at 2 hrs by LC-MS/MS analysis. Format: ADME, organism-based. More on the design: dose 75 mg/kg, route intraperitoneal. As to conditions: read-out: Drug uptake. In outline: as §2
The subject of the next series is Mus musculus. Put plainly: Acute toxicity in nu/nu athymic mouse xenografted with human MDA-MB-468 cells at 150 mg/kg, ip. Format: organism-based. More on the design: dose 150 mg/kg, route intraperitoneal. The note with it: in vivo. The essentials: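 MDA-MB-468 cells (1 × 10^7) were implanted sc in the right flank and allowed to grow. Tumour-bearing mice (n = 4) received 75 or 150 mg/kg ip and were followed for acute toxicity. Augmentin was given in the drinking water during therapy.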

Series [12] in a line: Ratio of drug level in tumor to plasma in nu/nu athymic mouse xenografted with human MDA-MB-468 cells at 75 mg/kg, ip measured at 24 hrs by LC-MS/MS analysis. Format: ADME, organism-based. Details: dose 75 mg/kg, route intraperitoneal. The essentials:
as §2

The structures appear in SMILES notation. The source made the active and inactive calls. The calls are words filed in the database; no cut-off is given here.

Sequence of Endoplasmin (Homo sapiens) (P14625 whole entry): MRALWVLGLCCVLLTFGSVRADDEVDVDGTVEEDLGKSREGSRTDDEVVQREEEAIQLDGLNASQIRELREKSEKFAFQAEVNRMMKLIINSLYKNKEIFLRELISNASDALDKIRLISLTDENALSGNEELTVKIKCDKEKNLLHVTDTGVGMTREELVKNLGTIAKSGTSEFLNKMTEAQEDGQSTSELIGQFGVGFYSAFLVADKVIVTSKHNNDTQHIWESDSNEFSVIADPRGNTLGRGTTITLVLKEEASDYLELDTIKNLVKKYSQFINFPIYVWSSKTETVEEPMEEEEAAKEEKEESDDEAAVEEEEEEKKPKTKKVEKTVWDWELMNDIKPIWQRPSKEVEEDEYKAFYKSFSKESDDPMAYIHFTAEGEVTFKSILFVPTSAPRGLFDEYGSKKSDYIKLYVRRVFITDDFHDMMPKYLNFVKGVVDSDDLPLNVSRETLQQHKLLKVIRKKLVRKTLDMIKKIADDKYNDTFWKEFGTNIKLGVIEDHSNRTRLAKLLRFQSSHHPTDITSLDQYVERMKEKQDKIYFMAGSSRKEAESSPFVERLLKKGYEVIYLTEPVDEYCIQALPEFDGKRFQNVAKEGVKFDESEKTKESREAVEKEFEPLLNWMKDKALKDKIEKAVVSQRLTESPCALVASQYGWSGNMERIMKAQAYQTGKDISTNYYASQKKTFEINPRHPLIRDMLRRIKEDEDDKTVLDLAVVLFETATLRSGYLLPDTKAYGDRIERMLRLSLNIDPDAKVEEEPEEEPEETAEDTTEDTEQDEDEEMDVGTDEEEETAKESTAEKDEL
Sequence of Endoplasmin (Mus musculus) (P08113 whole entry): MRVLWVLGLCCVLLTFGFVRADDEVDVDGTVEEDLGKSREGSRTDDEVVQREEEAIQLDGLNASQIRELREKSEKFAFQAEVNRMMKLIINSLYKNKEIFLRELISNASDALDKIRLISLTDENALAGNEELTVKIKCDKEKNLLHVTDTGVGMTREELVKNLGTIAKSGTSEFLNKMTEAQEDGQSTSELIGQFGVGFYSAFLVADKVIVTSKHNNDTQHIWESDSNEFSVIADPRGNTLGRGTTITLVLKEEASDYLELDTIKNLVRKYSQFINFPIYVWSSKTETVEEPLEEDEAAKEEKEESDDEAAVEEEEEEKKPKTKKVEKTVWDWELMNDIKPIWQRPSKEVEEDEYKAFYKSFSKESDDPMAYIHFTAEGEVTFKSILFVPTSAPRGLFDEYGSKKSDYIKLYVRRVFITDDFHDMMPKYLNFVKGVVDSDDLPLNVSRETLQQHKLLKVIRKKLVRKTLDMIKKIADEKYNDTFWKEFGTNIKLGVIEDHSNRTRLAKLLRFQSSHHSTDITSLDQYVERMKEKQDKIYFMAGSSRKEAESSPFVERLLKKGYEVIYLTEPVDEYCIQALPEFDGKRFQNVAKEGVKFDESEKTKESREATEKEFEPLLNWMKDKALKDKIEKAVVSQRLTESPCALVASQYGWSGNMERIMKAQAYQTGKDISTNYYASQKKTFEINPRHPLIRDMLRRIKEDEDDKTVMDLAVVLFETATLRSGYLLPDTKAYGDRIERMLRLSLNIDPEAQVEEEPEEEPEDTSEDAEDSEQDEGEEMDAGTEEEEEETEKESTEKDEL
Sequence of Endoplasmin (P41148 22-804 limits assumed): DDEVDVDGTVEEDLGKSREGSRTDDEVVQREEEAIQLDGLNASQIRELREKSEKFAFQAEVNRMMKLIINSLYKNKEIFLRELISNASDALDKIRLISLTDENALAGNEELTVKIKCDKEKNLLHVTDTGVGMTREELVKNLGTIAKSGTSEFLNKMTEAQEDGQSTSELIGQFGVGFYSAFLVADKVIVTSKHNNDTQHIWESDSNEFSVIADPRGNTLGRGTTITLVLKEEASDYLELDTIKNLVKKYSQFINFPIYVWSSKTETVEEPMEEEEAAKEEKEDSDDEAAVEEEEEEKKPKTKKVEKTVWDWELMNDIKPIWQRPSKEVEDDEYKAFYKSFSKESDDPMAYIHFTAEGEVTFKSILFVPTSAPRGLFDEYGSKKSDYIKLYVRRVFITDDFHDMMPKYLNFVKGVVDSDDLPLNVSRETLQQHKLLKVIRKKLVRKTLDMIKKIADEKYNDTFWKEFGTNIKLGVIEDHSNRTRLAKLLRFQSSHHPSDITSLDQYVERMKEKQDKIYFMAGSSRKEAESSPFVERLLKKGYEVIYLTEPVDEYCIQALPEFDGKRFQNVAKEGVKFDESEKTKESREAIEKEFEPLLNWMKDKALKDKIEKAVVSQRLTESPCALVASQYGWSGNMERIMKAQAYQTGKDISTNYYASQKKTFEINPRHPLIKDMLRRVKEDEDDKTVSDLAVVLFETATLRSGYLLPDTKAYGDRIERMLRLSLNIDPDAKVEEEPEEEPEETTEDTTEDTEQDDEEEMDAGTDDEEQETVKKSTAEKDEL

As for `COC(=O)c1c(O)cc(O)c(Cl)c1CCC(=O)NC1=CC(=O)C(OC)=CC1=O`, the Kd in series [1] is 870 nM; on Endoplasmin it was 520 nM.
On to `CC(C)NCCCn1c(Sc2cc(Cl)cc(Cl)c2)nc2c(N)ncnc21`, for which the inhibition result (in series [2]; in the series on RAW264.7) was “inactive” each time. The inhibition entry in series [3], in series [7] and in series [9] was “Dose-dependent effect” throughout. The compound further displayed a bioavailability in series [4] of 80%. Also, the Ratio with Nucleic Acid is given as 100. Besides, the Ratio IC50 in the series filed under Homo sapiens [5] was more than 100; in the series listed under Homo sapiens [6], 33. In addition, the inhibition result in series [8] is “Active”. In addition, the concentration at 2 h in [10] was 100 µM; in series [11], 850 µM. Further, in the series with Mus musculus, the Activity result is reported as “Non-toxic”. In addition, the Kp at 24 h in series [12] was 200.
